Calls of active or inactive are those of the source.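 Rule for the calls, unless noted: active = GFP response above 150% of the DMSO level; inconclusive = fewer than 70 events counted for a yeast strain; inactive = the rest.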
How the values were obtained:
[1] = hit retest on RPL19A-GFP reporter strain – cell-based, S. cerevisiae, flow cytometry, cherry picks, mother/daughter gates, confirmation (AID 2270;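 active = GFP response below 50% of the DMSO control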); details: 3 h, at 10 µM, stronger effect = lower value, 100 = same GFP as DMSO wells
[2] = yeast TOR pathway reporter LAP4-GFP change – cell-based, cherry picks, flow cytometry, mother/daughter gates, confirmation (AID 2271;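 active = GFP response above 150% of the DMSO control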;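 note: ratio of sample to DMSO plate mean so 100% equals DMSO level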); details: S. cerevisiae LAP4-GFP strain, 3 h, at 10 µM, stronger effect = higher value, 100 means same as DMSO control
How it was run: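 Material – Alexa Fluor 633-labelled Saccharomyces cerevisiae GFP-fusion strain, single-plex · Incubation – compound exposure 3 h at 30 °C, end-over-end rotation · Measured by – GFP by flow cytometry · Measure – median GFP fluorescence as percent of plate-mean DMSO wells · Control set – positive rapamycin (400 ng/mL), negative DMSO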

[3] = TOR pathway reporter MEP2-GFP, retest of hits – S. cerevisiae, flow cytometry GFP, cherry picks, confirmation (AID 2272;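 active = GFP response above 150% of the DMSO control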;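 note: ratio of well signal to plate DMSO mean so 100% equals DMSO level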); details: S. cerevisiae MEP2-GFP strain, 3 h, at 10 µM, stronger effect = higher value
[4] = yeast AGP1-GFP fluorescence change, single-dose – cell-based, flow cytometry, S. cerevisiae, cherry picks, confirmation (AID 2273);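 note: median GFP channel fluorescence over the whole cell population gate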; details: S. cerevisiae AGP1-GFP strain, 3 h, at 10 µM
[5] = TOR pathway CIT2 reporter hit retest – S. cerevisiae, GFP fusion, cherry picks, mother/daughter gates, confirmation (AID 2274); details: S. cerevisiae CIT2-GFP strain, flow cytometry, 3 h, at 10 µM, stronger effect = higher value
[6] = measured here: daughter cell gate
[7] = measured here: mother cell gate
[8] = measured here: daughter cell gate response
[9] = measured here: mother cell gate response

| SMILES | GFP response vs DMSO [1] | GFP response vs DMSO [1, 6] [%] | GFP response vs DMSO [1, 7] [%] | GFP response relative to DMSO [2] | GFP response relative to DMSO [2, 8] [%] | GFP response relative to DMSO [2, 9] [%] | GFP response vs DMSO [3] | GFP response, % of DMSO [4] | GFP response, % of DMSO [5] | GFP response, % of DMSO [5, 6] [%] | GFP response, % of DMSO [5, 7] [%] |
| --- | --- | --- | --- | --- | --- | --- | --- | --- | --- | --- | --- |
| COc1ccc(-c2cc(C(F)(F)F)nc(S(C)(=O)=O)n2)cc1 | 102% (inactive) | 104 | 96.1 | 136% (inactive) | 134 | 133 | 130% (inactive) | 116% (inactive) | 95.2% (inactive) | 98.1 | 86.9 |
| O=S(=O)(c1ccc(NC(=S)N/N=C/c2cccc(Oc3ccccc3)c2)cc1)N1CCOCC1 | 97.8% (inactive) | 98.6 | 97.3 | 94.9% (inactive) | 93.5 | 96.2 | 105% (inactive) | 106% (inactive) | 102% (inactive) | 103 | 103 |
| COc1ccc(C(=O)ON=C2CCN(c3ccc([N+](=O)[O-])cc3)CC2)cc1 | 97.6% (inactive) | 97.5 | 97.6 | 117% (inactive) | 107 | 118 | 97.5% (inactive) | 76.1% (inactive) | 108% (inactive) | 104 | 108 |
| CCn1c(=O)c(C(=O)NCCCO)c(O)c2ccccc21 | 102% (inactive) | 101 | 102 | 111% (inactive) | 111 | 112 | 114% (inactive) | 99.1% (inactive) | 106% (inactive) | 105 | 107 |
| Cc1ccc(C(=O)c2c3ccccc3[n+]([O-])n2CCO)cc1 | 97% (inactive) | 97.4 | 96.6 | 96.7% (inactive) | 96 | 94 | 98.3% (inactive) | 97.6% (inactive) | 96.9% (inactive) | 99.1 | 97.3 |
| CCCCNc1c(-c2ccc(SC(C)CC)cc2)nc2ccccn12 (stereo not drawn) | 94.2% (inactive) | 88.6 | 95.8 | 120% (inactive) | 114 | 124 | 109% (inactive) | 93.3% (inactive) | 92.6% (inactive) | 89.9 | 91.4 |
| Cc1nc2c(-c3ccc(F)cc3)cnn2c(N)c1-c1ccccc1 | 99.6% (inactive) | 97.9 | 98.8 | 101% (inactive) | 97.5 | 100 | 103% (inactive) | 96.7% (inactive) | 103% (inactive) | 101 | 104 |
| CS(=O)(=O)c1nc(-c2ccccc2)cc(C(F)(F)F)n1 | 102% (inactive) | 105 | 95.9 | 192% (active) | 179 | 189 | 146% (inactive) | 102% (inactive) | 95.2% (inactive) | 101 | 86.9 |
| Cc1[nH][nH]c(=O)c1C(c1ccc(N(C)C)c(Br)c1)c1c(C)[nH][nH]c1=O | 99.3% (inactive) | 98 | 99.2 | 116% (inactive) | 115 | 114 | 104% (inactive) | 105% (inactive) | 96.4% (inactive) | 96.4 | 94.5 |
| CCCCn1c(-c2csc3c2CCCC3)n[nH]c1=S | 91.5% (inactive) | 88.2 | 94.1 | 122% (inactive) | 117 | 128 | 93.3% (inactive) | 95.6% (inactive) | 80.6% (inactive) | 77.9 | 80.5 |
| Clc1ccc(N=c2ssnc2Cl)cc1 | 97.8% (inactive) | 99.2 | 92.9 | 154% (active) | 139 | 161 | 107% (inactive) | 97.4% (inactive) | 104% (inactive) | 105 | 99.8 |
| CCOc1cc(/C=C2/N=C(c3ccc4c(c3)OCO4)OC2=O)ccc1OC(C)=O | 92% (inactive) | 87.5 | 94.2 | 95.7% (inactive) | 95.9 | 96.2 | 101% (inactive) | 103% (inactive) | 97.3% (inactive) | 95.6 | 98.1 |
| O=C(OCC(=O)N1CCN(C(=O)c2ccco2)CC1)c1cc(-c2cccc(Br)c2)nc2ccccc12 | 80.3% (inactive) | 75.5 | 76.9 | 139% (inactive) | 117 | 144 | 125% (inactive) | 127% (inactive) | 128% (inactive) | 114 | 125 |
| COc1ccc(NC(=S)N2CCC(c3ccccc3)C2)cc1 (stereo not drawn) | 103% (inactive) | 98.8 | 98 | 97% (inactive) | 95.9 | 97.3 | 101% (inactive) | 98.6% (inactive) | 97.3% (inactive) | 93.8 | 94.4 |
| O=C1C(Cl)=C(NCCc2ccccc2)C(=O)N1CCc1ccccc1 | 103% (inactive) | 103 | 104 | 106% (inactive) | 107 | 101 | 112% (inactive) | 103% (inactive) | 106% (inactive) | 106 | 106 |
| CCc1sc(C(=O)N2CCc3ccccc32)cc1C | 94.9% (inactive) | 93.3 | 94.6 | 114% (inactive) | 111 | 114 | 99.3% (inactive) | 96.8% (inactive) | 87.5% (inactive) | 85.2 | 88.2 |
| c1ccc(-c2n[nH]c3ccccc23)cc1 | 98.4% (inactive) | 97.1 | 97.6 | 101% (inactive) | 101 | 98.3 | 96.2% (inactive) | 92.1% (inactive) | 96.9% (inactive) | 97.2 | 97.3 |

| SMILES | GFP response vs DMSO [1] | GFP response vs DMSO [1, 6] [%] | GFP response vs DMSO [1, 7] [%] | GFP response relative to DMSO [2] | GFP response relative to DMSO [2, 8] [%] | GFP response relative to DMSO [2, 9] [%] | GFP response vs DMSO [3] | GFP response, % of DMSO [4] | GFP response, % of DMSO [5] | GFP response, % of DMSO [5, 6] [%] | GFP response, % of DMSO [5, 7] [%] |
| --- | --- | --- | --- | --- | --- | --- | --- | --- | --- | --- | --- |
| COc1ccccc1NC(=O)Cn1nnc(-c2ccccc2NC(=O)c2ccco2)n1 | 95.9% (inactive) | 96.1 | 96.6 | 85.4% (inactive) | 87.9 | 89 | 100% (inactive) | 95.4% (inactive) | 99.1% (inactive) | 98.1 | 99.8 |
| COc1ccccc1-c1nnc(NC(=O)c2ccc3c(c2)OCO3)s1 | 106% (inactive) | 104 | 108 | 85.4% (inactive) | 84.8 | 89 | 97.8% (inactive) | 98.5% (inactive) | 100% (inactive) | 101 | 99.8 |
| O=[N+]([O-])c1ncccc1OCc1ccc(-c2ccccc2)cc1 | 101% (inactive) | 99.6 | 98.8 | 135% (inactive) | 138 | 131 | 160% (inactive) | 104% (inactive) | 123% (inactive) | 126 | 114 |
| Cc1ccc(C(=O)Oc2oc(-c3ccco3)nc2C=Nc2ccc(Cl)cc2)cc1 | 102% (inactive) | 98.3 | 98.8 | 207% (active) | 168 | 205 | 110% (inactive) | 93.8% (inactive) | 106% (inactive) | 111 | 98 |
| CC(=O)S[C@@H]1CC2=CC(=O)CC[C@]2(C)[C@H]2CC[C@@]3(C)[C@@H](CC[C@@]34CCC(=O)O4)[C@H]12 | 101% (inactive) | 99.2 | 100 | 97.4% (inactive) | 97.2 | 98.3 | 100% (inactive) | 95.9% (inactive) | 99.1% (inactive) | 96.5 | 98.7 |
| O=C1CC(c2ccccc2)CN1S(=O)(=O)c1ccccc1 (stereo not drawn) | 98.4% (inactive) | 96.4 | 98.9 | 97.9% (inactive) | 99.2 | 97.2 | 105% (inactive) | 101% (inactive) | 103% (inactive) | 103 | 103 |
| COc1ccc(OC)c(S(=O)(=O)ON2C(=O)c3ccccc3C2=O)c1 | 105% (inactive) | 98.3 | 93.8 | 156% (active) | 157 | 158 | 114% (inactive) | 96.9% (inactive) | 102% (inactive) | 119 | 87.5 |
| Oc1cccc(/C=N/c2c(-c3ccco3)nc3ccccn23)c1 | 96.6% (inactive) | 96.2 | 96.9 | 96.5% (inactive) | 97.9 | 94.6 | 97.5% (inactive) | 97.1% (inactive) | 96.4% (inactive) | 98.3 | 94.5 |
| Cc1cccn2c(=O)c(/C=C(\C#N)C(=O)NCc3ccco3)c(N3CCOCC3)nc12 | 100% (inactive) | 101 | 99.6 | 97% (inactive) | 97.5 | 96.2 | 99% (inactive) | 98% (inactive) | 100% (inactive) | 103 | 98.1 |
| Cc1cc(NCCCn2ccnc2)n2ncc(-c3ccccc3)c2n1 | 96.6% (inactive) | 99.1 | 96.7 | 95.7% (inactive) | 94.2 | 96.2 | 99% (inactive) | 104% (inactive) | 100% (inactive) | 101 | 101 |
| O=C1c2ccccc2C2=Nc3ccccc3SC(c3cccc(F)c3)C12 (stereo not drawn) | 102% (inactive) | 98.4 | 102 | 106% (inactive) | 108 | 102 | 139% (inactive) | 103% (inactive) | 117% (inactive) | 106 | 106 |
| O=C(CSc1nc2ccsc2c(=O)n1CC1CCC(C(=O)O)CC1)c1ccc(F)cc1 (stereo not drawn) | 102% (inactive) | 100 | 103 | 89% (inactive) | 89.5 | 91.1 | 100% (inactive) | 94.6% (inactive) | 92.6% (inactive) | 94.8 | 92.3 |
| COc1ccc([N+](=O)[O-])c(S(=O)(=O)c2ccccc2)n1 | 93.7% (inactive) | 95.8 | 90.8 | 195% (active) | 170 | 204 | 112% (inactive) | 113% (inactive) | 86% (inactive) | 96.8 | 75.8 |
| CC(C)(C)NC(=O)CN(C(=O)CCC(=O)Nc1nccs1)c1ccc(F)cc1 | 101% (inactive) | 100 | 101 | 98.2% (inactive) | 95.9 | 98.4 | 105% (inactive) | 101% (inactive) | 102% (inactive) | 99.2 | 101 |
| O=C1c2cccc3cccc(c23)C(=O)N1c1nccs1 | 103% (inactive) | 102 | 104 | 116% (inactive) | 117 | 112 | 133% (inactive) | 106% (inactive) | 130% (inactive) | 132 | 131 |
| O=C1c2ccccc2C(=O)c2c([N+](=O)[O-])ccc(O)c21 | 82.2% (inactive) | 91.2 | 74.2 | 122% (inactive) | 114 | 124 | 110% (inactive) | 106% (inactive) | 92.2% (inactive) | 93.7 | 82.8 |

— PubChem BioAssay
